Each structure is given as a SMILES string. Calls of active or inactive are those of the source. The rule behind the calls is not given here.

Consider 20 compounds from ChEMBL document CHEMBL1149436, “New bicyclic cannabinoid receptor-1 (CB1-R) antagonists” (Bioorg Med Chem Lett, 2006).

T1 sequence (P21554 whole entry): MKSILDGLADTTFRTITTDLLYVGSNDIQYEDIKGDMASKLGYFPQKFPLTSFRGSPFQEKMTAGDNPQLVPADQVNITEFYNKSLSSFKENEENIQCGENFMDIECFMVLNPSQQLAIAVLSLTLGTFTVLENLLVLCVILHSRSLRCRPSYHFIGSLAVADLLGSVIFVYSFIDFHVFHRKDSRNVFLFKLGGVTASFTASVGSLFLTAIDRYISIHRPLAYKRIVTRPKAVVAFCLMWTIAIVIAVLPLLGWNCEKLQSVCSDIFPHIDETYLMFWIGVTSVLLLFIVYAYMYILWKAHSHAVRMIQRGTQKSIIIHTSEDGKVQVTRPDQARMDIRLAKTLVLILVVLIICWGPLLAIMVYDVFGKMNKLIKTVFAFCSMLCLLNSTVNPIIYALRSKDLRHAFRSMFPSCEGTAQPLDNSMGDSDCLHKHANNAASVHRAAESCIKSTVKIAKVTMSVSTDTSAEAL

The subject of one series is Rattus norvegicus. The series can be described thus: Anorectic activity assessed in a fasting-induced re-feeding model in Sprague-Dawley rat at 1 mg/kg, po relative to control. The format is functional.
Conditions: not given
The method in brief:
(§1)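 Male CD rats fasted overnight, dosed orally the next morning with suspension in 0.5% methylcellulose. Food returned 0.5 h after dosing; cumulative intake measured 1.5 h later, expressed as % change versus vehicle-treated controls.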
Turning to `Cc1nc2c(-c3ccc(Cl)cc3)n(-c3ccccc3Cl)nc2c(=O)n1CC(F)(F)F`, the Activity is listed as -35%.
The same measure, in the same setting: the result for `O=c1c2nn(-c3ccccc3Cl)c(-c3ccc(Cl)cc3)c2ncn1CC(F)(F)F` reads -32%.

Tested on in the next series: not listed separately
The series can be described thus: Plasma clearance in Beagle dog at 0.5 mg/kg, iv. The format is ADME, organism-based, Canis lupus familiaris. Details: dose 0.5 mg/kg, route intravenous.
Conditions: not given
The method, boiled down: (§2)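 Male beagle dogs, 0.5 mg/kg iv. Vehicle: 6.7% EtOH/60% CD/33.3% PEG 400 or Transcutol P, depending on compound; amorphous solid used for iv. Plasma levels by LC-MS/MS after protein precipitation.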
Compound `Cc1nc2c(-c3ccc(Cl)cc3)n(-c3ccccc3Cl)nc2c(=O)n1CC(F)(F)F` displayed a clearance of 10 mL/min/kg.
Take `O=c1c2nn(-c3ccccc3Cl)c(-c3ccc(Cl)cc3)c2ncn1CC(F)(F)F`: the clearance worked out at 0.54 mL/min/kg. This clearance lies about 19-fold lower than the previous one.

Tested on in a further series: not listed separately
The series can be described thus: Volume of distribution in Beagle dog at 0.5 mg/kg, iv. The format is ADME, organism-based, Canis lupus familiaris. Details: dose 0.5 mg/kg, route intravenous. As to conditions: in vivo, read-out: Vdss. The method in brief: as §2
On to `Cc1nc2c(-c3ccc(Cl)cc3)n(-c3ccccc3Cl)nc2c(=O)n1CC(F)(F)F`, for which the Vd was 17 L/kg.
In the case of `O=c1c2nn(-c3ccccc3Cl)c(-c3ccc(Cl)cc3)c2ncn1CC(F)(F)F`, the Vd is 10 L/kg.

The test system of a further series is Rattus norvegicus. The series can be described thus: Anorectic activity assessed in a fasting-induced re-feeding model in Sprague-Dawley rat at 0.3 mg/kg, po relative to control. The format is functional.
Conditions: not given
The method in brief: as §1
As for `O=c1c2nn(-c3ccccc3Cl)c(-c3ccc(Cl)cc3)c2ncn1CC(F)(F)F`, the Activity is -23%.

The next series addresses T1, Cannabinoid receptor 1 (Homo sapiens, UniProt P21554). The series can be described thus: Functional activity at human CB1 receptor transfected in CHOK1 cells by [35SGTP]gammaS assay. The format is cell-based, CHO-K1.
Conditions: not given
`CC(C)c1nc2c(-c3ccc(Cl)cc3)n(-c3ccccc3Cl)nc2c(=O)n1CC(F)(F)F` showed an inhibition constant Ki of 13 nM.
With `O=c1c2nn(-c3ccccc3Cl)c(-c3ccc(Cl)cc3)c2ncn1N1CCCCC1`, the inhibition constant Ki stood at 20 nM.
For the compound `O=c1c2nc(-c3ccccc3Cl)n(-c3ccc(Cl)cc3)c2ncn1CC(F)(F)F`, the inhibition constant (Ki) is 1 nM.
As to `CCc1nc2c(-c3ccc(Cl)cc3)n(-c3ccccc3Cl)nc2c(=O)n1CC(F)(F)F`, the Ki worked out at 3 nM.
In the case of `O=c1c2nn(-c3ccccc3Cl)c(-c3ccc(Cl)cc3)c2ccn1CC(F)(F)F`, the Ki worked out at 1 nM. This Ki lies about 3-fold lower than the previous one.
With `O=c1c2nn(-c3ccccc3Cl)c(-c3ccc(Cl)cc3)c2cnn1CC(F)(F)F`, the Ki is 4 nM.

The test system of another series is Rattus norvegicus. The series can be described thus: Anorectic activity assessed in a fasting-induced re-feeding model in Sprague-Dawley rat at 10 mg/kg, po relative to control. The format is functional.
Conditions: not given
The method in brief:
as §1
`Cc1nc2c(-c3ccc(Cl)cc3)n(-c3ccccc3Cl)nc2c(=O)n1CC(F)(F)F`: the Activity is -59%.

Tested on in another series: not listed separately
Briefly: Plasma clearance in Sprague-Dawley rat at 1 mg/kg, iv. The format is ADME, organism-based. Details: dose 1 mg/kg, route intravenous.
Conditions: not given
The method in brief:
(§3)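 Male Sprague-Dawley rats, 1 mg/kg iv via jugular vein cannula, amorphous solid in 20% EtOH/80% CD or Transcutol P/CD depending on compound. Plasma levels by LC-MS/MS after protein precipitation.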
As to `Cc1nc2c(-c3ccc(Cl)cc3)n(-c3ccccc3Cl)nc2c(=O)n1CC(F)(F)F`, the clearance amounted to 32 mL/min/kg.
Take `O=c1c2nn(-c3ccccc3Cl)c(-c3ccc(Cl)cc3)c2ncn1CC(F)(F)F`: the clearance was found to be 45 mL/min/kg.

A further series addresses T1, Cannabinoid receptor 1. Briefly: biochemical. The format is cell-based, HEK293.
Conditions: not given
Consider `O=c1c2nn(-c3ccc(Cl)cc3)c(-c3ccccc3Cl)c2ncn1CC(F)(F)F`, for which the Ki stood at 28 nM.
`CC(C)c1nc2c(-c3ccc(Cl)cc3)n(-c3ccccc3Cl)nc2c(=O)n1CC(F)(F)F`: the affinity corresponds to a Ki of 6 nM. This Ki is about 4.7-fold lower than that of the compound before.
On the same count and under the same terms, the result for `O=c1c2nn(-c3ccccc3Cl)c(-c3ccc(Cl)cc3)c2ncn1N1CCCCC1` reads 12 nM; that for `O=c1c2nn(-c3ccccc3Cl)c(-c3ccc(Cl)cc3)c2ncn1C1CCCCC1`, 20 nM.
Compound `O=c1c2nn(-c3ccc(Cl)cc3)c(-c3ccccc3Cl)c2ncn1C1CCCCC1` registered a Ki of 38 nM. Compared with the last compound, the Ki is about 1.9-fold higher.
On to `O=c1c2nc(-c3ccccc3Cl)n(-c3ccc(Cl)cc3)c2ncn1CC(F)(F)F`, for which the Ki came out at 1 nM. Compared with the last compound, the Ki is about 38-fold lower.
For the compound `CCc1nc2c(-c3ccc(Cl)cc3)n(-c3ccccc3Cl)nc2c(=O)n1CC(F)(F)F`, the inhibition constant Ki stood at 1 nM.
`O=c1c2nn(-c3ccccc3Cl)c(-c3ccc(Cl)cc3)c2ccn1CC(F)(F)F` returned an inhibitory constant (Ki) of 1 nM.
`CCC(CC)n1cnc2c(-c3ccc(Cl)cc3)n(-c3ccccc3Cl)nc2c1=O`: the affinity corresponds to a Ki of 26 nM.
The compound `O=c1c2nn(-c3ccccc3Cl)c(-c3ccc(Cl)cc3)c2cnn1CC(F)(F)F` showed an inhibitory constant (Ki) of 8 nM. This Ki is about 3.2-fold lower than that of the compound before.
`CC(C)n1cnc2c(-c3ccc(Cl)cc3)n(-c3ccccc3Cl)nc2c1=O` returned a Ki of 21 nM.

In the next series the test system is Rattus norvegicus. Briefly: Anorectic activity assessed in a fasting-induced re-feeding model in Sprague-Dawley rat at 3 mg/kg, po relative to control. The format is functional.
Conditions: not given
The method in brief:
as §1
Regarding `Cc1nc2c(-c3ccc(Cl)cc3)n(-c3ccccc3Cl)nc2c(=O)n1CC(F)(F)F`, the Activity was -42%.
For `O=c1c2nn(-c3ccccc3Cl)c(-c3ccc(Cl)cc3)c2ncn1CC(F)(F)F`, the Activity is -78%.

Tested on in a further series: not listed separately
The series can be described thus: Half life in Beagle dog at 0.5 mg/kg, iv. The format is ADME, organism-based, Canis lupus familiaris. Also on record: dose 0.5 mg/kg, route intravenous. As to conditions: in vivo. The method, boiled down:
as §2
With `Cc1nc2c(-c3ccc(Cl)cc3)n(-c3ccccc3Cl)nc2c(=O)n1CC(F)(F)F`, the half-life is 39 h.
Same read-out and setting: the same measure for `O=c1c2nn(-c3ccccc3Cl)c(-c3ccc(Cl)cc3)c2ncn1CC(F)(F)F`: 223 h.

Another series has as its system Mus musculus. Briefly: Ability to reverse CP-55940-stimulated responses in mice at 1 mg/kg, sc. Also on record: dose 1 mg/kg. The format is functional, organism-based.
Conditions: not given
The method in brief: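 Mouse challenge assay from the 'tetrad': reversal of CP-55940-stimulated analgesia and hypothermia, test agent given sc.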
For `Cc1nc2c(-c3ccc(Cl)cc3)n(-c3ccccc3Cl)nc2c(=O)n1CC(F)(F)F`, the outcome was Active.
As for `O=c1c2nn(-c3ccccc3Cl)c(-c3ccc(Cl)cc3)c2ncn1CC(F)(F)F`, the result was Active.

Tested on in a further series: not listed separately
The series can be described thus: Bioavailability in Sprague-Dawley rat at 1 mg/kg, iv. The format is ADME, organism-based. The settings on record: in vivo. The method in brief:
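Male Sprague-Dawley rats: iv dosing 1 mg/kg via jugular cannula (20% EtOH/80% CD or Transcutol P/CD); oral dosing of crystalline solid in 0.5% methylcellulose. Plasma by LC-MS/MS after protein precipitation.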
In the case of `Cc1nc2c(-c3ccc(Cl)cc3)n(-c3ccccc3Cl)nc2c(=O)n1CC(F)(F)F`, the bioavailability is 7%.
On to `O=c1c2nn(-c3ccccc3Cl)c(-c3ccc(Cl)cc3)c2ncn1CC(F)(F)F`, for which the bioavailability stood at 62%.

Tested on in another series: not listed separately
Briefly: Half life in Sprague-Dawley rat at 1 mg/kg, iv. Also on record: dose 1 mg/kg, route intravenous. The format is ADME, organism-based. The settings on record: in vivo. The method, boiled down:
as §3
Take `Cc1nc2c(-c3ccc(Cl)cc3)n(-c3ccccc3Cl)nc2c(=O)n1CC(F)(F)F`: the half-life was 4.7 h.
As for `O=c1c2nn(-c3ccccc3Cl)c(-c3ccc(Cl)cc3)c2ncn1CC(F)(F)F`, the half-life is 2.6 h.

For a further series, the target named is Cannabinoid receptor 2 (Homo sapiens, UniProt P34972). Briefly: Binding affinity to human CB2 receptor expressed in CHOK1 cells.
Chain of Cannabinoid receptor 2 (P34972 whole entry): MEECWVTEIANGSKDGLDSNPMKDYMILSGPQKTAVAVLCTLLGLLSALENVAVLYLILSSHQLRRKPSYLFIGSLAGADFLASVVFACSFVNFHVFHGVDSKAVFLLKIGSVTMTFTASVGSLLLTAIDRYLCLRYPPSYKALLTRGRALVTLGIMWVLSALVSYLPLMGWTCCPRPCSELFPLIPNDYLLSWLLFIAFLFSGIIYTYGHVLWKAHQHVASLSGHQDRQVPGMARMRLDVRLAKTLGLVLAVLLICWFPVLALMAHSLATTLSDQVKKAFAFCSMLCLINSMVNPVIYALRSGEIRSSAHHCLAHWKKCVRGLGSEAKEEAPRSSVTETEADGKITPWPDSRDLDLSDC
Conditions: not given
The format is cell-based, CHO-K1.
With `O=c1c2nn(-c3ccc(Cl)cc3)c(-c3ccccc3Cl)c2ncn1CC(F)(F)F`, the Ki was more than 10000 nM.
On to `CC(F)(F)Cn1cnc2c(-c3ccc(Cl)cc3)n(-c3ccccc3Cl)nc2c1=O`, for which the Ki is more than 10000 nM.
Turning to `CC(C)c1nc2c(-c3ccc(Cl)cc3)n(-c3ccccc3Cl)nc2c(=O)n1CC(F)(F)F`, the Ki is more than 10000 nM.
For the compound `O=c1c2nn(-c3ccccc3Cl)c(-c3ccc(Cl)cc3)c2ncn1N1CCCCC1`, the Ki is more than 10000 nM.
With `Cc1nc2c(-c3ccc(Cl)cc3)n(-c3ccccc3Cl)nc2c(=O)n1CC(F)(F)F`, the inhibitory constant (Ki) was more than 10000 nM.
On to `O=c1c2nn(-c3ccccc3Cl)c(-c3ccc(Cl)cc3)c2ncn1C1CCCCC1`, for which the inhibitory constant (Ki) is more than 10000 nM.
Still for that read-out and setting: the result for `O=c1c2nn(-c3ccc(Cl)cc3)c(-c3ccccc3Cl)c2ncn1C1CCCCC1` reads more than 10000 nM.
`O=c1c2nn(-c3ccccc3Cl)c(-c3ccc(Cl)cc3)c2ncn1Cc1ccccc1` returned a Ki of more than 10000 nM.
With `CCCn1cnc2c(-c3ccc(Cl)cc3)n(-c3ccccc3Cl)nc2c1=O`, the Ki was more than 10000 nM.
Turning to `O=c1c2nc(-c3ccccc3Cl)n(-c3ccc(Cl)cc3)c2ncn1CC(F)(F)F`, the inhibitory constant (Ki) is more than 10000 nM.
For `CCc1nc2c(-c3ccc(Cl)cc3)n(-c3ccccc3Cl)nc2c(=O)n1CC(F)(F)F`, the inhibition constant (Ki) was more than 10000 nM.
`CCn1cnc2c(-c3ccc(Cl)cc3)n(-c3ccccc3Cl)nc2c1=O` had an inhibition constant (Ki) of more than 10000 nM.
Consider `O=c1c2nn(-c3ccccc3Cl)c(-c3ccc(Cl)cc3)c2ccn1CC(F)(F)F`, for which the Ki is more than 10000 nM.
The same measure, in the same setting: the same measure for `O=c1c2nn(-c3ccccc3Cl)c(-c3ccc(Cl)cc3)c2ncn1CCC(F)(F)F`: more than 10000 nM; for `O=c1c2nn(-c3ccccc3Cl)c(-c3ccc(Cl)cc3)c2ncn1CC(F)F`: more than 10000 nM.
On to `O=c1c2nn(-c3ccccc3Cl)c(-c3ccc(Cl)cc3)c2ncn1CC(F)(F)F`, for which the Ki is more than 10000 nM.
The same measure, in the same setting: the same measure for `O=c1c2nn(-c3ccccc3Cl)c(-c3ccc(Cl)cc3)c2cnn1CC(F)(F)F`: more than 10000 nM.
Still for that read-out and setting: the result for `O=c1c2nn(-c3ccccc3Cl)c(-c3ccc(Cl)cc3)c2ncn1CCF` reads more than 10000 nM.

Tested on in a further series: not listed separately
Briefly: Volume of distribution in Sprague-Dawley rat at 1 mg/kg, iv. The format is ADME, organism-based. Also on record: dose 1 mg/kg, route intravenous. As to conditions: in vivo, read-out: Vdss. The method in brief: as §3
`Cc1nc2c(-c3ccc(Cl)cc3)n(-c3ccccc3Cl)nc2c(=O)n1CC(F)(F)F`: the Vd was determined as 7.7 L/kg.
Take `O=c1c2nn(-c3ccccc3Cl)c(-c3ccc(Cl)cc3)c2ncn1CC(F)(F)F`: the Vd stood at 9.2 L/kg.

By clearance is commonly meant a measure of how efficiently the substance is removed, as volume per time. Read a high clearance as efficient removal. As usually defined, the Ki is the equilibrium dissociation constant of an inhibitor or competing ligand from its target. A higher Ki goes with lower affinity. As a reminder, the half-life is the time in which the quantity being followed falls by half. Higher therefore signals slow decline. By bioavailability is commonly meant dose-corrected exposure relative to a reference, in per cent. Higher therefore signals much systemic uptake.
